# Rows were chosen to be rich in hits. Some 2.2% of all compounds tested hit in one or more screens of this group.
# Mcl-1 Bim block = disrupts Bim peptide binding to human Mcl-1 | Q07820 | Bead-based flow cytometry, Bim peptide-Mcl-1 binding | inhibition, % at 10 µM | 190,000 tested, 0.1% active | AID 1009; in the data active = inhibition above about 40%;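 note: 0% = no compound tracer wells and 100% = peptide blocker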
# Target sequence (Q07820 whole entry, looked up): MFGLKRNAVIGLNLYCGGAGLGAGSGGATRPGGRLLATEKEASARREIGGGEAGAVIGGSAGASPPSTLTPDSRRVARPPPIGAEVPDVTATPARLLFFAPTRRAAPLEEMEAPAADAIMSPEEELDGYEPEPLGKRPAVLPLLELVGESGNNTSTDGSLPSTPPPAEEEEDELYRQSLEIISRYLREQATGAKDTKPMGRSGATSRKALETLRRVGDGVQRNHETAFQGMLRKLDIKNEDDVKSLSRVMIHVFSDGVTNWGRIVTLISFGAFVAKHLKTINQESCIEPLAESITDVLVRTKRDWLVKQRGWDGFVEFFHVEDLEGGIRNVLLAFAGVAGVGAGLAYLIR
# Mcl1 Noxa PPI = disrupts binding of human Mcl-1 to Noxa peptide. inhibition, % at 21.7 µM. TR-FRET Mcl-1/Noxa peptide binding, 2 h. AID 1022. 220,000 tested, 1.5% active;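 active = compounds that cut the protein-peptide binding signal by more than 50% relative to plate controls in a single-dose test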;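 note: His-tagged Mcl-1 with rhodamine Noxa BH3 peptide and terbium anti-His antibody; 0% = Mcl-1 plus Noxa peptide wells and 100% = peptide-only wells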
# EBV gp42 block = inhibitors of Epstein-Barr virus glycoprotein 42 | Q1HVG2 | Fluorescence polarization binding assay, mP read-out | inhibition, % (tested at 21.74 µM) | 220,000 tested, 0.42% active | AID 1085; in the data active = inhibition above about 50%
# Target sequence (Q1HVG2 whole entry, looked up): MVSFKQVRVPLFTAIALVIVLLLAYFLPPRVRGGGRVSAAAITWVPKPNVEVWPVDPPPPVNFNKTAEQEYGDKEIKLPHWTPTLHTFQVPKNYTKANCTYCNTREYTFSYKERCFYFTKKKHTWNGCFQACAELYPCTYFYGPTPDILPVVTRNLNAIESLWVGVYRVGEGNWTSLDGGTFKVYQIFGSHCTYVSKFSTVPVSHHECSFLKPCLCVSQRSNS
# MCL1-BIM inh = inhibitors of human MCL1 binding to BIM-BH3 peptide; inhibition, % at 10.9 µM; Q07820; 320,000 tested, 0.68% active; AID 2057; GST-MCL1 / FITC-Bim-BH3 fluorescence polarization;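 active = inhibition above the mean inhibition of all tested compounds plus 3 SD, set per campaign, cut at about 40% in these data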;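 note: 0% = DMSO wells and 100% = unlabeled Bim-BH3 peptide control; higher means more loss of mP so more displacement of Bim peptide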
# Mcl1-Bid inh = disrupts binding of human Mcl-1 to Bid peptide; TR-FRET Mcl-1/Bid-Dy647 peptide binding, 1536-well; inhibition, % at 21.7 µM; 220,000 tested, 0.97% active; AID 1021;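 active = compounds that cut the binding signal by more than half at the single screening dose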;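 note: His-tagged Mcl-1 with europium anti-His antibody binding Bid BH3 peptide; 0% = Mcl-1 plus peptide wells and 100% = peptide-only wells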
# RBBP9 inh = blocks human serine hydrolase RBBP9. recombinant RBBP9, FP-Rh probe fluorescence polarization. inhibition, % at 7.94 µM. 220,000 tested, 0.2% active;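 active = inhibition above the campaign mean of all tested compounds plus 3 SD, cut at about 14% in these data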;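 note: plate controls were DMSO wells with RBBP9 for no effect and wells lacking RBBP9 protein for full effect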
#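 Test system: recombinant human RBBP9. Quantity: 2.5 µM RBBP9 dispensing solution, before mixing. Detection: FP readout at 525/598 nm. Reagent: Serine-hydrolase probe FP-Rh, 375 nM pre-mixing. Measure: % inhibition. Control set: DMSO-treated enzyme wells and wells lacking RBBP9. Buffer or medium: Tris-NaCl-Pluronic buffer, pH 8.0. Times: preincubation 30 min plus labeling 45 min at 25 °C.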
# RBBP9 inh conf = confirmation of human RBBP9 inhibitors | shares compounds with RBBP9 inh | recombinant RBBP9, FP-Rh probe fluorescence polarization | inhibition, % at 7.94 µM | 410 tested, 36% active | AID 1537;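 active = inhibition above the hit cutoff derived for the primary screen, cut at about 15% in these data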;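 note: 0% = RBBP9 with DMSO and 100% = wells lacking RBBP9 protein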
# Bcl-xL conf = Bcl-xL (human) inhibition, MCL1 counter-screen confirmation. GST-Bcl-xL / FITC-Bim BH3 peptide FP binding. 1,700 tested, 54% active. shares compounds with MCL1-BIM inh. inhibition, % at 10.9 µM. AID 2166;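 active = inhibition above a cutoff equal to the mean inhibition of all tested compounds plus 3 SD, cut at about 30% in these data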;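 note: 0% = DMSO wells and 100% = unlabeled Bim BH3 control peptide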
# MCL1 BIM confirm = MCL1-BIM-BH3 interaction inhibition, confirmation; shares compounds with MCL1-BIM inh; inhibition, % at 10.9 µM; 1,700 tested, 61% active; GST-MCL1 / FITC-Bim-BH3 fluorescence polarization;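 active = inhibition above the average of all tested compounds plus 3 SD, cut at about 40% in these data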;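 note: 0% = DMSO wells and 100% = unlabeled Bim-BH3 control peptide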
# The depositor's hits bear a star; / = no result shown; + = active, no number; ! = not confirmed by another sample.
SMILES,Mcl-1 Bim block,Mcl1 Noxa PPI,EBV gp42 block,MCL1-BIM inh,Mcl1-Bid inh,RBBP9 inh,Bcl-xL conf,MCL1 BIM confirm,others
COc1ccccc1OCCC(=O)OCC(=O)NC(C)c1ccccc1 (configuration not stated),-9,10,-28,2,6,-6,/,/,
CCC(=O)Nc1ccc2nc3c(=O)[nH]c(=S)[nH]c3nc2c1,/,/,/,98*,/,/,107*,161*,
Cc1ccc(C(=O)O)cc1-c1ccc(/C=C2/NC(=O)N(c3ccccc3)C2=O)o1,3,70*,-4,52*,27,-5,36*,63*,
COC(=O)CCCC1=CC2=C(c3ccccc3)C(=O)C(C)(OC(=O)C3CCCC3)C(=O)C2=CN1CCN1CCOCC1 (configuration not stated),/,2,-9,154*,-114,/,68*,86*,
Cc1[nH]c2ccccc2c1C(=O)COC(=O)c1ccc([N+](=O)[O-])s1,0,21,-24,3,10,4,/,/,
COCCCNc1c2c3c(cccc3[nH]c1=O)C(=O)c1ccccc1-2,9,-190,-88,124*,-23,49*,126*,137*,RBBP9 inh conf=80*
CCc1nnc(NC(=O)c2cc(S(=O)(=O)N(C)c3ccc(OC)cc3)ccc2Cl)s1,/,/,/,0,/,/,/,/,
Cc1c2cc(O)c(=O)cc-2oc2cc(O)c(O)cc12,/,/,129*,/,/,43*!,114*,/,RBBP9 inh conf=83*
COC(=O)N/N=C/c1cc(N=Nc2ccccc2)ccc1O,/,-14,-9,7,-15,-4,/,/,
CCOC(=O)C(=CNc1ccc(OC)cc1[N+](=O)[O-])C(=O)OCC,/,13,-7,2,-6,-3,/,/,
COc1ccc(-c2[nH]ncc2-c2cscn2)c(O)c1,-4,16,-13,-1,-27,8,/,/,
Cc1ccccc1-c1nc(CS(=O)CC(=O)NC2CCCCC2)c(C)o1 (configuration not stated),/,/,/,-1,/,/,/,/,
O=C(c1nc2n(n1)C(c1ccc(Cl)cc1)C=C(c1ccccc1)N2)N1CCOCC1 (configuration not stated),-4,-1,77*,75*,-9,-8,71*,89*,
O=C(NC1CCCCC1)c1c(O)nc2sccn2c1=O,/,/,/,-4,/,/,/,/,
CCN(CC)C(CNS(=O)(=O)c1ccc(Cl)cc1)c1ccccc1 (configuration not stated),-1,-2,-9,1,-10,3,/,/,
COc1cc2c(cc1OC)CN(C(=S)NC(=O)c1ccccc1)CC2,0,22,-9,4,-51,-6,/,/,
COCC(=O)Nc1ccc([N+](=O)[O-])cc1OC,-4,6,-6,14,11,-8,/,/,
CCCCC(=O)OCc1c(-c2ccccc2)ncc2ccccc12,/,/,/,3,/,/,/,/,
Cc1ccc(CNC(=O)CN(C)S(=O)(=O)c2cccs2)cc1,0,7,4,-4,-3,-12,/,/,
CCOc1cc(-c2ccc(N)c(OCC)c2)ccc1N,0,8,145*,174*,-20,16*,134*,183*,RBBP9 inh conf=29*
Clc1ccc(C2Nc3cccc4cccc(c34)N2)cc1,/,/,/,67*,/,/,17,17,
COc1c(O)cccc1[C@H](O)C1CCN(CCc2ccc(F)cc2)CC1,/,/,/,56*,/,/,56*,60*,
O=C(O)c1ccc(-n2cccc2/C=N\NC(=O)c2cc3cc(Br)ccc3o2)cc1,/,92*,34,62*,-36,-8,24,57*,
CCC1(CC)NC(=O)N(CC(=O)OC(C)C(=O)Nc2cc([N+](=O)[O-])ccc2OC)C1=O (configuration not stated),/,/,/,5,/,/,/,/,
O=C(CCN1C(=O)C2CC=C(Cl)CC2C1=O)N1CCCCC1 (configuration not stated),-1,-2,13,56*,-30,5,56*,66*,
SMILES,Mcl-1 Bim block,Mcl1 Noxa PPI,EBV gp42 block,MCL1-BIM inh,Mcl1-Bid inh,RBBP9 inh,Bcl-xL conf,MCL1 BIM confirm,others
CCCCc1ccc(/C(C)=N/Nc2cc(N3CCOCC3)nc(C)n2)cc1,/,/,/,5,/,/,/,/,
COc1ccccc1C1C=C(c2ccc(Cl)cc2)Nc2nc(NS(C)(=O)=O)nn21 (configuration not stated),-1,-7,22,71*,-14,-9,46*,59*,
O=C(NC(=S)Nc1cccc(S(=O)(=O)NC2=NCCC2)c1)c1cc(-c2ccco2)nc2ccccc12,/,65*,9,54*,-47,0,39*,42*,
CCCCNC(=O)Oc1c(Br)cc2sc(=O)oc2c1Br,/,52*,-4,77*,-24,21*,36*,58*,
CCCCn1c(N)c(NCCC)c(=O)[nH]c1=O,-10,0,28,50*,-73,-6,29,39,
CCn1c(CSc2nccn2C)nc2cc(C(=O)O)ccc21,-2,19,72*,65*,-9,15*,33*,44*,RBBP9 inh conf=17*
Cc1n[nH]c(=O)n1-c1ccc(OCc2ccccc2)cc1,-2,22,0,-1,-58,6,/,/,
CC(C)c1[nH]nc2c1C1(CCN(Cc3ccccc3)CC1)C(C#N)=C(N)O2,-4,24,-4,114*,-6,-3,0,-12,
CN1CCc2cccc3c2[C@H]1Cc1ccc(O)c(O)c1-3,7,88*,-1,56*,-65,28*,42*,70*,
C=C(C)C1Cc2c(C)nn(-c3cc(C)c4ccccc4n3)c2C1 (configuration not stated),/,/,/,/,/,-6,/,/,
Cn1c(SCC(=O)Nc2ccc(F)cc2)nnc1C1CC1,/,/,/,176*,/,/,-20,-36,
O=C(OCCc1ccccc1)c1cc(O)c(O)c(O)c1,/,/,/,54*,/,/,41*,75*,
CCCCC1=CC2=C(c3ccco3)C(=O)C(C)(OC(=O)c3ccc(OC)cc3)C(=O)C2=CN1CCCCO (configuration not stated),/,4,-2,89*,-83,/,13,10,
Cc1csc(NC(=O)c2cc(-c3ccco3)nc3ccccc23)n1,-2,99*,36,40*,12,-10,21,60*,
